Bioassay records: PubChem BioAssay, several laboratories
Shown are actives, neighbours in structure and some others; about 3.7% of the full set was active somewhere.
proCasp3 act: activates human procaspase-3; activation, % at 8.5 µM; P42574; recombinant procaspase-3 D3A, Ac-DEVD-pNA absorbance 405 nm; 330,000 tested, 0.11% active;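 active means activation above the mean of all tested compounds plus 3 SD, cut at about 21% in these data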;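 further: 0% = DMSO alone and 100% = DMSO wells spiked with extra 5 µM PC-3 D3A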
Target sequence (P42574 whole entry D9A/D28A/D175A): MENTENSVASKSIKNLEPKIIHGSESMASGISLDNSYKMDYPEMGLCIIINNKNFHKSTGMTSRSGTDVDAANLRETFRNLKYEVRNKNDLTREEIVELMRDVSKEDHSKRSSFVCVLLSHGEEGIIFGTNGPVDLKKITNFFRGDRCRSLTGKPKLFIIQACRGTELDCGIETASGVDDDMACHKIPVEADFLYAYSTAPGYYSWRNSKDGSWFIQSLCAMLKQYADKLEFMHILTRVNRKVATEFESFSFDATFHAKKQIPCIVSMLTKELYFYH
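Evaluation: percent activation relative to control range; Material: Procaspase-3 D3A mutant, all three cleavage aspartates alanine; Compound: single dose, 8.5 µM nominal compound, 0.8% DMSO; Replication: one well per compound; Signal: absorbance at 405 nm, 0 and 120 min; Schedule: 1 h preincubation plus 2 h reaction at 25 °C.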
NR3A LBD binder: modulators (binders) of human NR3A ligand-binding domain. AID 1259313. NR3A LBD differential scanning fluorimetry, Tm shift; 0% = protein alone, 100% = glycine-bound protein. 340,000 tested, 2.5% active. Tm shift relative to glycine control, % at 25 µM;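 active means melting temperature shift of at least 10% of the positive control shift, at one fixed dose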
MPTP block: permeability transition pore inhibition. isolated mouse mitochondria, Ca2+ swelling absorbance, 30 min. inhibition, % at 10 µM. 360,000 tested, 1.4% active. AID 602449;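 active means inhibition of 50% or more, scaled per plate between neutral and stimulator controls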;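 further: 0% = DMSO wells given calcium and 100% = 1 mM EGTA wells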
aDG glyco up: increases alpha dystroglycan glycosylation; Pro5-aDG cells, alpha-DG glycosylation AlphaScreen (IIH6); 0% Pro5, 100% B10-LARGE cell signal; activation, % at 10 µM; 360,000 tested, 0.22% active;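 active means activation of at least 8% versus controls, or a plate z-score of at least 8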;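 further: Pro5 are CHO cells carrying HIG-tagged alpha-DG that lacks glycosylation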
proCasp7 act: counter-screen: procaspase-7 (human) activation | 330,000 tested, 0.093% active | P55210 | activation, % at 8.5 µM | recombinant procaspase-7, Ac-DEVD-pNA absorbance 405 nm; D23A/D198A/D206A triple mutant, cannot self-cleave; scale: DMSO 0, 5 µM enzyme 100;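 active means percent activation above the screen-wide mean plus 3 SD, cut at about 25% in these data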
Target sequence (P55210 whole entry D23A/D198A/D206A): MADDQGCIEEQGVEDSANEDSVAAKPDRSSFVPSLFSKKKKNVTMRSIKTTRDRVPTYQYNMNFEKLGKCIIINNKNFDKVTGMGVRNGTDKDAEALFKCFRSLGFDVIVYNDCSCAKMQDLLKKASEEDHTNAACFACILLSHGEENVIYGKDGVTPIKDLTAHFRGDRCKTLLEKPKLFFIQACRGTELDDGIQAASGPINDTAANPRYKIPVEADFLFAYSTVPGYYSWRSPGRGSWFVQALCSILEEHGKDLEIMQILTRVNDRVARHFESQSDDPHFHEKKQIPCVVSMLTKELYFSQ
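Material: Procaspase-7 triple mutant (PC-7 D3A) | Quantity: 2 µM procaspase-7 mutant as dispensed | Reagent: DEVD-pNA substrate | Times: 1 h preincubation, 2 h reaction | Technique: 405 nm absorbance of p-nitroaniline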
* = called active by the depositor; . = no result shown.

SMILES	proCasp3 act	NR3A LBD binder	MPTP block	aDG glyco up	proCasp7 act
CC(=O)NC1C(=O)N(CCN2CCOCC2)c2ccc(Br)cc21 (stereo unspecified)	-17.7	17.9*	-0.6	-0.1	-21.5
COc1ccc(NC(=O)Nc2cc(C)ccc2F)cc1	5.3	-2.5	0.4	0.4	14.5
CCc1cccc2cc3c(N)c(C(=O)Nc4ccc(S(=O)(=O)N5CCCC5)cc4)sc3nc12	-22.7	0.9	6.7	2.4	-4.6
Cc1cc(C)nc(-n2nc(C)c(Br)c2Nc2ccc(Br)cc2)n1	-17.7	0.4	1.7	3.1	0.6
CCOC(=O)CC1(NC(=O)c2cc(COc3cccc(OC)c3)on2)CCCCC1	1.4	1.2	6.8	0.6	-11.2
COc1ccc(CNC(=O)COC(=O)c2cc(S(=O)(=O)N3CCOCC3)ccc2O)cc1OC	4.9	3.3	-0.7	-0.1	-8.7
CN1C(C(=O)NCc2ccco2)CC2Cn3c(nc4cc(Cl)c(Cl)cc43)C21 (stereo unspecified)	2.1	0.9	-1.5	0.1	0.1
CCOC(=O)Nc1c(Cl)n(C)c(=O)n(C)c1=O	1.8	10.6*	-0.9	0.3	15.4
COc1cccc(C(=O)COc2ccc(NC(=O)c3ccccc3)cc2)c1	.	10.5*	-0.6	0.1	.
CCNC(=O)C1(C)CCN1CCC(=O)c1ccc(Br)cc1 (stereo unspecified)	.	.	1.3	0.2	.
CCC(=O)Nc1nnc(SCC(=O)Nc2ccc3c(c2)OCO3)s1	1.9	27.8*	-0.4	0.4	4.9
CCCCN1C(=O)C(CC(=O)NCc2cccc3ccccc23)CC(C(=O)N2CCOCC2)=C1C (stereo unspecified)	.	.	-0.5	-0.4	.
COc1ccc(C(C2C(=O)CC(C)(C)CC2=O)C2C(=O)CC(C)(C)CC2=O)cc1COCC(F)(F)F	4.5	12.6*	5.1	0.3	0.1
Cc1onc(-c2ccccc2)c1C(=O)Nc1sc2c(c1C#N)CCC2	0.1	1.7	4.2	0.4	7.5
Oc1ccc(/C=N/Nc2nc(-c3cccnc3)nc3ccccc23)c(O)c1	6.7	16.3*	8.9	-0.1	9.0
C[C@@H]1CN(Cc2nnnn2CC(=O)NCCCn2cccn2)C[C@H](C)O1	.	.	0.8	0.2	.
CCc1ccc(NC2=CC(=O)C(=O)c3ccccc32)cc1	.	3.0	4.8	5.4*	.
COc1ccc(S(=O)(=O)Nc2ccc3c(c2)OCO3)cc1OC	-1.1	1.6	0.8	-0.4	6.4
CC(=O)c1sc(NC(=O)c2oc3ccc(F)cc3c2C)nc1C	7.8	0.3	1.3	-0.4	5.2
NC(=O)COC(=O)c1cccc(NS(=O)(=O)/C=C/c2ccccc2)c1	-1.3	11.6*	0.7	0.0	6.7
O=C(NCCOc1ccccc1)c1ncn[nH]1	-1.9	10.3*	0.8	-0.2	-5.6
CCCCn1c(CN2CCN(c3cccc(Cl)c3)CC2)nc2c1c(=O)n(C)c(=O)n2C	-0.2	-2.0	35.9	1.1	3.3
O=C(Nc1cccc2c1[nH]c(=O)c1ccccc12)C(F)(F)F	.	.	-1.1	-0.1	.
CCOCCn1ccc2c(OCC(=O)Nc3cc(OC)ccc3OC)cccc2c1=O	1.1	11.4*	-1.4	-0.3	-3.1
Cc1cc(Cl)ccc1OCCCC(=O)N/N=C/c1cccc([N+](=O)[O-])c1	-5.2	19.5*	5.2	0.1	14.1
SMILES	proCasp3 act	NR3A LBD binder	MPTP block	aDG glyco up	proCasp7 act
CCOC(=O)CSc1ccc(-c2nc3ccccc3[nH]2)cn1	9.5	-6.0	0.5	0.4	-12.1
O=C(Nc1ccc(OCc2ccccc2)cc1)c1cccnc1	5.9	1.9	1.6	0.4	-3.2
O=C(Nc1ccccc1)c1cc2ccc3ccccc3c2s1	-0.8	33.0*	47.6	0.2	0.6
O=C(O)c1cnc2ccc(Cl)cc2n1	.	.	-0.2	-0.3	.
CCn1c2ccccc2n2c(=O)c(=O)n(CC(=O)Nc3ccc(C(C)C)cc3)nc12	-1.4	12.9*	1.9	-0.1	-1.4
CCc1ccccc1NS(=O)(=O)c1ccc2[nH]cc(C(=O)NC3CCCC3)c(=O)c2c1	1.1	11.3*	-16.2	-0.1	6.6
COc1ccc(/C=N/NS(=O)(=O)c2ccccc2)cc1OC(=O)c1ccc(C)cc1	6.8	18.6*	-0.1	-0.1	0.5
COc1ccc(Nc2ncnc3c2cnn3-c2cccc(C)c2)cc1OC	.	0.2	1.6	0.1	.
O=C(Nc1ccc(Cl)cc1)Nc1cccc2nsnc12	-34.3	21.0*	34.9	0.8	-8.7
C=C(C)C(O)Cc1c(OC)ccc(C(=O)/C=C/c2ccc(O)cc2)c1O (stereo unspecified)	-0.4	25.0*	1.7	-0.3	-7.1
CCCCNC(=S)NCC(c1ccccc1)c1c[nH]c2ccccc12 (stereo unspecified)	5.4	29.9*	3.7	0.0	2.9
O=C(OCc1csc(Nc2ccccc2)n1)c1ccc(Cl)cc1	2.4	10.7*	-0.5	-0.1	-9.0
COc1ccccc1N1CCN(S(=O)(=O)CCNC(=O)CC2CCCC2)CC1	.	.	0.7	-0.2	.
COC1=CC(=O)C(O)=C(CCCCCCC/C=C/CCCCCCCC2=C(O)C(=O)C=C(OC)C2=O)C1=O	3.9	25.0*	7.7	-0.2	-3.9
O=c1[nH]c(SCc2ccccc2F)nc2ccccc12	6.5	-1.4	1.2	-0.2	3.8
COc1cccc(/C(O)=C/c2nc3ccc(C(=O)NCCc4ccc(Cl)cc4)cc3[nH]c2=O)c1	.	11.1*	-2.5	-0.4	.
CCN(CC)S(=O)(=O)c1ccc(N2CCCC2)c(NC(=O)CN2C(=O)NC3(CCCC3)C2=O)c1	8.7	-0.1	0.6	0.0	5.9
O=C(NC(=S)Nc1ccccc1Br)C1CCCC1	-10.6	-1.2	-1.3	0.2	-11.9
COc1ccc(Cl)cc1C(=O)O/N=C(\N)c1ccc(Cl)cc1	4.9	20.0*	-0.9	0.3	11.2
CCOC(=O)c1c(NC(=O)CSc2nnnn2-c2ccccc2)sc2c1CCC(C)C2 (stereo unspecified)	2.8	16.8*	-0.5	-0.5	-7.6
O=C(N/N=C/c1ccc(F)cc1)c1cc(-c2ccc3c(c2)OCO3)n[nH]1	15.4	29.2*	3.2	0.0	2.6
Cc1ccc(CN2C(=O)c3ccccc3C2c2nnnn2-c2c(C)cccc2C)cc1 (stereo unspecified)	.	.	0.3	-0.1	.
CCOc1ccc(C(=O)COC(=O)Cn2cnc3c2c(=O)n(C)c(=O)n3C)cc1	8.0	-1.2	-0.2	0.1	1.6
COc1ccc2nc(NC(=O)CSC3=NCCS3)sc2c1	1.9	-1.3	0.1	-0.1	4.1
